# Where a SMILES comes first, the peptide text is derived from it. [ ]: non-standard residue; d: D form.
# Tests used:
# [1] = molecular target: Kappa-type opioid receptor (Homo sapiens, UniProt P41145); assay: Displacement of [3H]U69,593 from human KOR expressed in HEK293 cells after 90 mins by liquid scintillation counting; type: cell-based
# Procedure, shortened: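 Membranes from HEK-293 cells expressing human KOR incubated 90 min at 25 °C in 100 mM Tris-HCl with 0.3% BSA, with [3H]U69,593 at 2 nM. Nonspecific binding defined with 10 μM U50,488. Filtered on polyethylenimine-presoaked GF/C filters, washed with ice-cold 50 mM Tris-HCl pH 7.4, then scintillation counted. Run in triplicate, ≥3 experiments. Ki from IC50 by Cheng–Prusoff.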
# Mu-type opioid receptor [2] = molecular target: T1, Mu-type opioid receptor (Homo sapiens, UniProt P35372); assay: biochemical
# [3] = molecular target: Delta-type opioid receptor (Homo sapiens, UniProt P41143); assay: Displacement of [3H]diprenorphine from human DOR expressed in HEK293 cells after 90 mins by liquid scintillation counting; type: cell-based
# Mu-type opioid receptor [4] = molecular target: T1, Mu-type opioid receptor; type: functional, cell-based, HEK293
# Mu-type opioid receptor [5] = molecular target: T1, Mu-type opioid receptor; assay: Partial agonist activity at human MOR expressed in HEK293 cells assessed as inhibition of forskolin-induced cAMP accumulation after 15 mins by cAMP EIA; type: functional, cell-based
# Procedure, shortened: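 Whole HEK-293 cells stably expressing MOR, grown in MEM/10% FBS and plated at 85–95% confluence. Cells washed, placed in serum-free medium with 0.5 mM IBMX, and given 10 μM forskolin ± compound (0.01 nM–100 μM) for 15 min at 37 °C. Lysed in 0.1 N HCl; cAMP in supernatant measured by EIA. Triplicates averaged for IC50 and Emax (% vehicle), 5–6 independent experiments.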
# Chain of Delta-type opioid receptor (P41143 whole entry): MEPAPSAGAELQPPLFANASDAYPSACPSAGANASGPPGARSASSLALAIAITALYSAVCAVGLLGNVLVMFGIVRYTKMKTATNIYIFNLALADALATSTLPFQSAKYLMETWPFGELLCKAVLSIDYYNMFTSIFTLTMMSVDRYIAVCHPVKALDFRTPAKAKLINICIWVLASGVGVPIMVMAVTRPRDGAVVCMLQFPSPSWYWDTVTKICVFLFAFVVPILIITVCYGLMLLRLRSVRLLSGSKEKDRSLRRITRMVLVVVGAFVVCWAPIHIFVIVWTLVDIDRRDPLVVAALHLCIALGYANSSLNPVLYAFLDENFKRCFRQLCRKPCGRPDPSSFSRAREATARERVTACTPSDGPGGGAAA
# T1 sequence (P35372 whole entry): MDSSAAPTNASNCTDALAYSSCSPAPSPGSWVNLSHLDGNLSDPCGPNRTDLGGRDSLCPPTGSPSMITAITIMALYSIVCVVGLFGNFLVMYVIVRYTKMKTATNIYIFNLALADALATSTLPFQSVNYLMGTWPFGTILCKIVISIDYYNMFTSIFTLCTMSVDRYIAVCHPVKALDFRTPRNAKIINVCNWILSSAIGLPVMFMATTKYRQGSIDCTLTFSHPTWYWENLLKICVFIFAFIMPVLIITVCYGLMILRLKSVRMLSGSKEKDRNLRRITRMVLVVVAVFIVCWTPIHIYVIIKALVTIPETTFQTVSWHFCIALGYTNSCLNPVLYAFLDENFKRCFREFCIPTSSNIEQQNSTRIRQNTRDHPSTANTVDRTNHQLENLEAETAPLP
# Chain of Kappa-type opioid receptor (P41145 whole entry): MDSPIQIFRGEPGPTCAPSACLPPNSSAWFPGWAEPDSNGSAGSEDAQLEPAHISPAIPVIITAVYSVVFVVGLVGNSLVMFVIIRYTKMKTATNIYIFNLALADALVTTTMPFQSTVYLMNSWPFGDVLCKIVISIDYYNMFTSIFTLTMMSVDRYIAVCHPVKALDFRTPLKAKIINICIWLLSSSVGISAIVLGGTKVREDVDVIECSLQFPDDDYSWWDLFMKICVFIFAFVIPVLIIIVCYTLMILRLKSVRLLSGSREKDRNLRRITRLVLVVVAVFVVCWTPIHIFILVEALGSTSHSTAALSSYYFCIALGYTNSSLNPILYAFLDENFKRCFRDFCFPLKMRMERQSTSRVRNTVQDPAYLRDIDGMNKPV
SMILES,Ki [1],Ki (Mu-type opioid receptor [2]),Ki [3],IC50 (Mu-type opioid receptor [4]),IC50 (Mu-type opioid receptor [5])
CC(=O)N[C@H](Cc1cnc[nH]1)C(=O)N[C@@H](Cc1ccccc1)C(N)=O,> 100 µM,> 100 µM,> 100 µM,,
CC(=O)N[C@H](Cc1cnc[nH]1)C(=O)N[C@@H](Cc1ccccc1)C(=O)NCC(N)=O,> 100 µM,> 100 µM,> 100 µM,,
CC(=O)N[C@H](CCCCN)C(=O)N[C@@H](Cc1ccccc1)C(N)=O,> 100 µM,> 100 µM,> 100 µM,,
CC(=O)N[C@H](CCCCN)C(=O)N[C@@H](Cc1ccccc1)C(=O)NCC(N)=O,> 100 µM,> 100 µM,> 100 µM,,
CC(=O)N[C@H](CCCNC(=N)N)C(=O)N[C@@H](Cc1ccccc1)C(N)=O,> 100 µM,> 100 µM,> 100 µM,,
CC(=O)N[C@H](CCCNC(=N)N)C(=O)N[C@@H](Cc1ccccc1)C(=O)NCC(N)=O,> 100 µM,> 100 µM,> 100 µM,,
NC(=O)[C@H]1CC(=O)NCCC(=O)N[C@H](Cc2c[nH]c3ccccc23)C(=O)N[C@@H](Cc2ccccc2)C(=O)N1,> 100 µM,0.0059 µM,> 100 µM,37 nM,
CC(=O)N[C@@H](Cc1c[nH]c2ccccc12)C(=O)N[C@@H](Cc1ccccc1)C(=O)NCC(N)=O (Ac-Trp-Phe-Gly-NH2),33 µM,74 µM,0.0121 µM,,
CC(=O)N[C@H](Cc1c[nH]c2ccccc12)C(=O)N[C@@H](Cc1ccccc1)C(=O)NCC(N)=O (Ac-[dW]-Phe-Gly-NH2),> 100 µM,0.0056 µM,> 100 µM,,200 nM
CC(=O)N[C@H](Cc1c[nH]c2ccccc12)C(=O)N[C@@H](Cc1ccccc1)C(N)=O (Ac-[dW]-Phe-NH2),> 100 µM,0.0155 µM,0.024 µM,> 100000 nM,
